Experimental data as given in ChEMBL document CHEMBL5661979, “Pharmacological inhibition of BMK1 suppresses tumor growth through promyelocytic leukemia protein” (Cancer Cell, 2010).
The source made the active and inactive calls. No cut-off for these calls is given here.

Columns and labels:
RPS6KA1/RPS6KA2/RPS6KA3 = RPS6KA1/RPS6KA2/RPS6KA3 (Homo sapiens, UniProt P51812+Q15349+Q15418); assay: Inhibition of RSK1/2/3 in human HeLa cells lysate at 2 uM pre incubated for 15 mins followed by ADP acyl phosphate probe addition and measured after 10 mins by LC-MS/MS analysis relative to control; format: subcellular; details: time 25.0 min
Chain of RPS6KA1/RPS6KA2/RPS6KA3 (P51812 whole entry, looked up, the tested form may be a part): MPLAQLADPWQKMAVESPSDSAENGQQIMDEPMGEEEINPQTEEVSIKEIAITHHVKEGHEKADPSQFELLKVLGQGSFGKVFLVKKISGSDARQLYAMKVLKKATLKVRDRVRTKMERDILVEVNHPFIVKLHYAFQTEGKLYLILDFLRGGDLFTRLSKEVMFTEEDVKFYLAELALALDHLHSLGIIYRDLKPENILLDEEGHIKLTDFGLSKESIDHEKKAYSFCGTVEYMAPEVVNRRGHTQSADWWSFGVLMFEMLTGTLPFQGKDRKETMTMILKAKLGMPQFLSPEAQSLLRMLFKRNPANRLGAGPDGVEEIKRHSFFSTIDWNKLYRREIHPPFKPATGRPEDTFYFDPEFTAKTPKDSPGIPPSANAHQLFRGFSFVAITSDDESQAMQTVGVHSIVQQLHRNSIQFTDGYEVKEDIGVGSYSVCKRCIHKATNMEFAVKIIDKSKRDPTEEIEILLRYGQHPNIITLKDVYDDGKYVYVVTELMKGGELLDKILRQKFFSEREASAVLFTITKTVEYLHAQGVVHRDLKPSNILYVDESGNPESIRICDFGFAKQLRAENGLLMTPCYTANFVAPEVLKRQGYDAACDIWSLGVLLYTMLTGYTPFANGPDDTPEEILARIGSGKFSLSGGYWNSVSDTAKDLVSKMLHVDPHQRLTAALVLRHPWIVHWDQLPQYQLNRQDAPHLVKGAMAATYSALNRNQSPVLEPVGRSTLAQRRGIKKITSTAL
Chain of RPS6KA1/RPS6KA2/RPS6KA3 (Q15349 whole entry, looked up, the tested form may be a part): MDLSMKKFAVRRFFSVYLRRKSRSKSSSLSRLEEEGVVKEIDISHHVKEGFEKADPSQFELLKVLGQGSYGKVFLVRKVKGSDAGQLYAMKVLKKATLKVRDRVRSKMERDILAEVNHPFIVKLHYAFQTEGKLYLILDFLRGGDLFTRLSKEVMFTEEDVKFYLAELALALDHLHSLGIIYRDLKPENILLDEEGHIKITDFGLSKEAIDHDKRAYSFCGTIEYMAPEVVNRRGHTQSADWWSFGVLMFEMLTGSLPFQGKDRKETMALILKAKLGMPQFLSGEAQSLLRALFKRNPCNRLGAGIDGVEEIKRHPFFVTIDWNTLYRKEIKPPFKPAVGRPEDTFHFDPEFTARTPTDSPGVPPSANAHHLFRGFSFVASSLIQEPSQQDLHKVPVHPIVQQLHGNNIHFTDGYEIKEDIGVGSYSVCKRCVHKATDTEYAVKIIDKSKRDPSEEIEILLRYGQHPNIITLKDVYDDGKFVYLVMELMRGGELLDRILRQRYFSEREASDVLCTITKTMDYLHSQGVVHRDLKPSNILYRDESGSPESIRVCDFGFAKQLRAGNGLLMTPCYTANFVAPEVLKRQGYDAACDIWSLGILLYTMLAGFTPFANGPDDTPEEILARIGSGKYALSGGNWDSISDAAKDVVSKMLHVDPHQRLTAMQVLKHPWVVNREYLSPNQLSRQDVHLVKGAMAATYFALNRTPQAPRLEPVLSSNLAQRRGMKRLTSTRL
Chain of RPS6KA1/RPS6KA2/RPS6KA3 (Q15418 whole entry, looked up, the tested form may be a part): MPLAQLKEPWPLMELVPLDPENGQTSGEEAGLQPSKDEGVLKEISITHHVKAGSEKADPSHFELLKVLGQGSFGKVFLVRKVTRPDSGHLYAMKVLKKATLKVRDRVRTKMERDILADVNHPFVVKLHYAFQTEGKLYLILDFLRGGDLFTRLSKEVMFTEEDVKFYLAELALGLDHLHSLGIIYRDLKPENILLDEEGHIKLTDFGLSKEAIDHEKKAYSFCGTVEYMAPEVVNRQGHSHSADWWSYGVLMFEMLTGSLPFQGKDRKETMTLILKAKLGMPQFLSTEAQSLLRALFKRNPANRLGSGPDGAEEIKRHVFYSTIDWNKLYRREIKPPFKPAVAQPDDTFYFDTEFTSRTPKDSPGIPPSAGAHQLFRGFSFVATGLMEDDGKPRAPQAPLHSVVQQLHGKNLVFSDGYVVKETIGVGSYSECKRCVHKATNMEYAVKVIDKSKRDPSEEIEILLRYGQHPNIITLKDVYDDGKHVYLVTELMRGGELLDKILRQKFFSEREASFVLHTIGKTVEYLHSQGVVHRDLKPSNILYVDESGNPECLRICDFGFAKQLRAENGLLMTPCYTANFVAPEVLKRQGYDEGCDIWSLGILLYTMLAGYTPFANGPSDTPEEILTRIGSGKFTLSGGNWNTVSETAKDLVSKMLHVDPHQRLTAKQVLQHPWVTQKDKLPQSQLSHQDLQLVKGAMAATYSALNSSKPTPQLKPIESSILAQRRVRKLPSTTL

[1] = target: Ribosomal protein S6 kinase alpha-3 (Homo sapiens, UniProt P51812); assay: Inhibition of RSK2 domain 2 in human HeLa cells lysate at 50 uM pre incubated for 15 mins followed by ATP acyl phosphate probe addition and measured after 10 mins by LC-MS/MS analysis relative to control; format: subcellular; details: time 25.0 min
Chain of Ribosomal protein S6 kinase alpha-3 (P51812 whole entry, the tested form may be a part): as the sequence (P51812 whole entry, looked up, the tested form may be a part) above

[2] = target: T1, Serine/threonine-protein kinase 3 (Homo sapiens) (UniProt Q13188); assay: Inhibition of MST2 in human HeLa cells lysate at 10 uM pre incubated for 15 mins followed by ADP acyl phosphate probe addition and measured after 10 mins by LC-MS/MS analysis relative to control; format: subcellular; details: time 25.0 min
T1 sequence (whole entry): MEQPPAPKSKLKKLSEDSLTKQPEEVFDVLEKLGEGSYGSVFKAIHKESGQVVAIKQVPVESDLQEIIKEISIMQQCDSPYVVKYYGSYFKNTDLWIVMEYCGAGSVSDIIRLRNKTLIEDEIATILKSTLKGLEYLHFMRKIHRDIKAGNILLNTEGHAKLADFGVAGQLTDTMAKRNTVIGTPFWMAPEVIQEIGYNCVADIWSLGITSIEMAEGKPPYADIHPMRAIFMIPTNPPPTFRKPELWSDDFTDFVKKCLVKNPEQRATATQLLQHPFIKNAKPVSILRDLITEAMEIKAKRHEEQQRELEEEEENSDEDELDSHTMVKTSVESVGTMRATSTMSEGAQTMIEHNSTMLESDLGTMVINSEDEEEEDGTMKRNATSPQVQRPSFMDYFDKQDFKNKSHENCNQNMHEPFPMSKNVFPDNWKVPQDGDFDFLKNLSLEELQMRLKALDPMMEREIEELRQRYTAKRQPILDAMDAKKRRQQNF

HeLa = assay: Antitumor activity against human HeLa cells xenografted in NOD/SCID mouse assessed as decrease in BrdU incorporation in cell nuclei in tumor at 50 mg/kg, ip by fluorescence microscopic analysis; format: functional, organism-based
Summary of the method: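 HeLa or LL/2 tumor sections from treated and control xenograft mice were stained with anti-BrdU antibody and DAPI and imaged by fluorescence microscopy. n = 6 mice, 9 slices.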

[3] = target: T2, Serine/threonine-protein kinase ULK3 (Homo sapiens) (UniProt Q6PHR2); assay: Inhibition of ULK3 in human HeLa cells lysate at 50 uM pre incubated for 15 mins followed by ADP acyl phosphate probe addition and measured after 10 mins by LC-MS/MS analysis relative to control; format: subcellular; details: time 25.0 min
T2 sequence (whole entry): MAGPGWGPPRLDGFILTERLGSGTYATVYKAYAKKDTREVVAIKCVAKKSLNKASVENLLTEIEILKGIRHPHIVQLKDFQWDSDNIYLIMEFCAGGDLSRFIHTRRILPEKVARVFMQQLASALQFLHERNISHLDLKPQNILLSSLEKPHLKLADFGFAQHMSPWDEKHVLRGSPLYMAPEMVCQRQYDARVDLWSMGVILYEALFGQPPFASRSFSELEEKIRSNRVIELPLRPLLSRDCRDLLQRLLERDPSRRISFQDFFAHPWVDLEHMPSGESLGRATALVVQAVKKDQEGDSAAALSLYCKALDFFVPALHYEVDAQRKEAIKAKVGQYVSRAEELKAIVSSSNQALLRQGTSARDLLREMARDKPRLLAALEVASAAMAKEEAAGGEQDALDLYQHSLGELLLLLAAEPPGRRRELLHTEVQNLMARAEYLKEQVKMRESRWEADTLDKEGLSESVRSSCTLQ

[4] = target: Serine/threonine-protein kinase 24 (Homo sapiens, UniProt Q9Y6E0); assay: Inhibition of MST3 in human HeLa cells lysate pre incubated for 15 mins followed by ADP acyl phosphate probe addition and measured after 10 mins by LC-MS/MS analysis; format: subcellular
Chain of Serine/threonine-protein kinase 24 (Q9Y6E0 whole entry): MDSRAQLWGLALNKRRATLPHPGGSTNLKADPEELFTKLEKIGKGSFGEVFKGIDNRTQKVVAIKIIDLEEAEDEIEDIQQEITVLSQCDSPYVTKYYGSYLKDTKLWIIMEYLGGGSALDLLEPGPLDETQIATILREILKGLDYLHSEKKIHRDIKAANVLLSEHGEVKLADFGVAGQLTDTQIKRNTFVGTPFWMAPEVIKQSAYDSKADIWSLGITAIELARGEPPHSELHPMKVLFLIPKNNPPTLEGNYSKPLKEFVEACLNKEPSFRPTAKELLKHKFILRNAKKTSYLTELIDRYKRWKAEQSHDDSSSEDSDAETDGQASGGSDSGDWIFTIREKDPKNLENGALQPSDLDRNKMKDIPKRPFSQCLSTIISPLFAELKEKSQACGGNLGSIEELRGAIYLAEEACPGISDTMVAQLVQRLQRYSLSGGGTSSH

eIF-2-alpha kinase GCN2 = eIF-2-alpha kinase GCN2 (Homo sapiens, UniProt Q9P2K8); assay: Inhibition of GCN2 in human HeLa cells lysate at 50 uM pre incubated for 15 mins followed by ATP acyl phosphate probe addition and measured after 10 mins by LC-MS/MS analysis relative to control; format: subcellular; details: time 25.0 min
[5] = target: Calcium/calmodulin-dependent protein kinase type 1D (Homo sapiens, UniProt Q8IU85); assay: Inhibition of CAMK1d in human HeLa cells lysate at 2 uM pre incubated for 15 mins followed by ADP acyl phosphate probe addition and measured after 10 mins by LC-MS/MS analysis relative to control; format: subcellular; details: time 25.0 min
Summary of the method: (§1)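 KiNativ-type profiling in HeLa lysate (5 mg/mL total protein). Lysate preincubated 15 min with inhibitor at 50, 10, 2, 0.8 or 0 μM, then ATP or ADP acylphosphate probe added (5 μM final) for 10 min. Reaction stopped with urea and analysed by targeted MS, using up to four fragment ions per kinase peptide-probe conjugate. % inhibition calculated against untreated lysate. Duplicate reactions.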

[6] = target: Non-receptor tyrosine-protein kinase TNK1 (Homo sapiens, UniProt Q13470); assay: Inhibition of TNK1 in human HeLa cells lysate pre incubated for 15 mins followed by ADP acyl phosphate probe addition and measured after 10 mins by LC-MS/MS analysis; format: subcellular
Chain of Non-receptor tyrosine-protein kinase TNK1 (Q13470 whole entry): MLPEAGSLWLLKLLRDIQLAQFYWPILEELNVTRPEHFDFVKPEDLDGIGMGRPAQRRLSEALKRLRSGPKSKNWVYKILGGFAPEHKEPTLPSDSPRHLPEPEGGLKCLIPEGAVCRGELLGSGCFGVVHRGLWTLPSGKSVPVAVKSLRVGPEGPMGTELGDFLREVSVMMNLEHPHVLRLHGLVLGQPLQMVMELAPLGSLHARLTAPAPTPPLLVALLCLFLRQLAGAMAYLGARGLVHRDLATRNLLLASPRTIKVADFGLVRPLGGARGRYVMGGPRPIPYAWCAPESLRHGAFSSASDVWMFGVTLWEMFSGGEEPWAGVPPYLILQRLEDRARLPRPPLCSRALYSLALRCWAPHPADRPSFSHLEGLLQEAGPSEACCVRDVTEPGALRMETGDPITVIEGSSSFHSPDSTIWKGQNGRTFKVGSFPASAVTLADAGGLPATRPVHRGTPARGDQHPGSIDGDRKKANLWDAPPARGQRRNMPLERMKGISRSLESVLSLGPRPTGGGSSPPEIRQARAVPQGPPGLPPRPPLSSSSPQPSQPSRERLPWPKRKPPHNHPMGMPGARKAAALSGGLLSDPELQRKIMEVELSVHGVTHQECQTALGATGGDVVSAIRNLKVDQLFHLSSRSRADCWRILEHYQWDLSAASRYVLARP

[7] = target: Hepatocyte growth factor receptor (Homo sapiens, UniProt P08581); assay: Inhibition of MET in human HeLa cells lysate pre incubated for 15 mins followed by ATP acyl phosphate probe addition and measured after 10 mins by LC-MS/MS analysis; format: subcellular
Chain of Hepatocyte growth factor receptor (P08581 whole entry): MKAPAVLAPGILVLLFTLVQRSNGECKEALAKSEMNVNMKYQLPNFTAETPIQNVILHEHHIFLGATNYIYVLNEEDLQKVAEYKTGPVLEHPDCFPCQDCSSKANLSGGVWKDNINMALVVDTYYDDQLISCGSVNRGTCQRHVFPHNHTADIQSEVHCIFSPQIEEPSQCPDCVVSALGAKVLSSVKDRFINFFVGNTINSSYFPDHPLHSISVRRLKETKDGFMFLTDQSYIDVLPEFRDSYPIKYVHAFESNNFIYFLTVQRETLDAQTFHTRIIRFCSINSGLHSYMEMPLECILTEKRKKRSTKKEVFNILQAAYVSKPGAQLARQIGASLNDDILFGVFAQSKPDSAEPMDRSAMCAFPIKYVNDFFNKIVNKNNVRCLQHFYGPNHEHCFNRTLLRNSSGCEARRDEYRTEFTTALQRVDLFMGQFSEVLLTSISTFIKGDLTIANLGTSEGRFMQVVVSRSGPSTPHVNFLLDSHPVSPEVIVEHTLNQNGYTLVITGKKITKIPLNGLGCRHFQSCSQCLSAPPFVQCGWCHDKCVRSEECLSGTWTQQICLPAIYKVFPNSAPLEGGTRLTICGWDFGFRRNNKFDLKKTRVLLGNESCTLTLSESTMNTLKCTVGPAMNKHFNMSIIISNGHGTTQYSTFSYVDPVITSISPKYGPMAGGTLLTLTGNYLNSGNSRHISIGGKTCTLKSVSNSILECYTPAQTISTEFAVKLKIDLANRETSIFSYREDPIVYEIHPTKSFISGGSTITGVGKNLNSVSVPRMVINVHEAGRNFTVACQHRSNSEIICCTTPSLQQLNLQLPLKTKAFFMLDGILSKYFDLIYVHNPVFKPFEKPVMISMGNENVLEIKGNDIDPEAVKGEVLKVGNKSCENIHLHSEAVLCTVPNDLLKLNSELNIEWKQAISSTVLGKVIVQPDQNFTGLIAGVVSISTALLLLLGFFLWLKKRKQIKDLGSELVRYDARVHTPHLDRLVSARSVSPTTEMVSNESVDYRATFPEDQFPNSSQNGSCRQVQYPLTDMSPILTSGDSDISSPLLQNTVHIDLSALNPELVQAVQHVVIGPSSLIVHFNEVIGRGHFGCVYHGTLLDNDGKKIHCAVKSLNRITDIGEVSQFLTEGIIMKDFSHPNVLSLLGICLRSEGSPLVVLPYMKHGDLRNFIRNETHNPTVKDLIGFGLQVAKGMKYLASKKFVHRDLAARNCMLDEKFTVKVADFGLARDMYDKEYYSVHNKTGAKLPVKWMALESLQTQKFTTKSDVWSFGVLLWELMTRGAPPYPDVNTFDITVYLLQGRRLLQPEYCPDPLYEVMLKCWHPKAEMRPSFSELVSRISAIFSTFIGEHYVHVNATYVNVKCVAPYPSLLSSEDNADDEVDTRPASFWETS

[8] = target: Serine/threonine-protein kinase B-raf (Homo sapiens, UniProt P15056); assay: Inhibition of BRAF in human HeLa cells lysate at 50 uM pre incubated for 15 mins followed by ATP acyl phosphate probe addition and measured after 10 mins by LC-MS/MS analysis relative to control; format: subcellular; details: time 25.0 min; summary of the method: as §1
Lewis lung carcinoma = assay: Antitumor activity against mouse LL2 cells allografted in C57Bl/6 mouse assessed as reduction tumor growth at 50 mg/kg, ip administered on day 10 post implantation measured after 17 days; format: functional, organism-based; details: time 7.0 day
Summary of the method: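 LL/2 cells (1×10^6, in DMEM) were injected s.c. into the right flank of 6-week-old C57Bl/6 mice on day 0. Dosing was 50 mg/kg i.p. twice daily, starting on day 1, 7 or 10 and continuing to day 17; controls received carrier. 6 mice per treated group. Tumors were measured every 2–3 days.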

CCOc1cc(N2CCC(O)CC2)ccc1Nc1ncc2c(n1)N(C)c1ccccc1C(=O)N2C
inhibition (RPS6KA1/RPS6KA2/RPS6KA3): 9.4% | inhibition [1]: 47.7% | inhibition [2]: 23.5% | Activity (HeLa): Active | inhibition [3]: 19.4% | IC50 [4]: > 50 µM | inhibition (eIF-2-alpha kinase GCN2): 7% | inhibition [5]: 4.7% | IC50 [6]: 10 µM | IC50 [7]: > 50 µM | inhibition [8]: 8% | Activity (Lewis lung carcinoma): Active
